Published values from different studies.
Lines come from different studies, so protocols differ.
Cell line: HT-29

Compound	effect on	technique	time	IC50
O=C1Nc2ccc(Br)cc2/C1=N/NC(=O)c1cc2ccccc2[nH]1	cell growth or viability	–	–	21.9 µM
COc1ccc(C(=O)O[C@@H]2CN3Cc4c(cc5c(c4OC)OCO5)[C@@]24C=C[C@H](OC)C[C@@H]34)cc1OC	cell growth or viability	WST-1	–	> 10 µM
O=C(O)/C=C/c1ccc(O)c(O)c1	cell growth or viability	MTT	–	4.3 µM
O=c1[nH]c(=O)n([C@H]2C[C@H](O)[C@@H](CO)O2)cc1F	cell growth or viability	SRB	72 h	0.056 µM
CCCCCCCCCCCC(=O)Oc1c(C)c(O)c(C(=O)/C=C/c2ccccc2)c(OC)c1C	cell growth or viability	SRB	72 h	> 50 µM
F[B-](F)(F)F.[Fe+3].c1cc[cH-]c1.c1cc[cH-]c1	cell growth or viability	MTT	–	180 µM
C#Cc1cc(Nc2nccc(Oc3ccc(NC(=O)Nc4cc(C(C)(C)C)nn4-c4ccc(C)cc4)c4ccccc34)n2)cc(C(=O)NCCOCCOCCOC)c1	IL-8 release	–	24 h	0.0018 µM
CC[C@H](C)C(=O)O[C@H]1CCC=C2C=C[C@H](C)[C@H](CC[C@@H]3C[C@@H](O)CC(=O)O3)[C@H]21	cell growth or viability	SRB	72 h	0.07 mg/L
O=C(O)/C=C/c1ccc(O)cc1	cell growth or viability	MTT	–	> 50 µM
Cc1occc(=O)c1[O-].[Cl-].[W+4].c1cc[cH-]c1.c1cc[cH-]c1	cell growth or viability	MTT	–	540 µM
COc1ccc2c(c1)/C(=N/NC(=O)c1cc3ccccc3[nH]1)C(=O)N2	cell growth or viability	–	–	> 30 µM
COc1ccc(C(=O)O[C@@H]2CN3Cc4c(cc5c(c4OC)OCO5)[C@@]24C=C[C@H](OC)C[C@@H]34)cc1	cell growth or viability	WST-1	–	> 10 µM
COc1c(C)c(OS(=O)(=O)c2ccc3ccccc3c2)c(C)c(OS(=O)(=O)c2ccc3ccccc3c2)c1C(=O)/C=C/c1ccccc1	cell growth or viability	SRB	72 h	> 50 µM
CCN(CC)CCNC(=O)c1c(C)[nH]c(/C=C2\C(=O)Nc3ccc(F)cc32)c1C	cell growth or viability	–	–	10.1 µM
Cc1nc(Nc2ncc(C(=O)Nc3c(C)cccc3Cl)s2)cc(N2CCN(CCO)CC2)n1	IL-8 release	–	24 h	> 2.05 µM
C#Cc1cccc(Nc2ncnc3cc(OCCOC)c(OCCOC)cc23)c1	cell growth or viability	MTT	–	0.07 µM
CC[C@H](C)C(=O)O[C@H]1C[C@@H](C)C=C2C=C[C@H](C)[C@H](CC[C@@H]3C[C@@H](O)CC(=O)O3)[C@H]21	cell growth or viability	SRB	72 h	7.26 mg/L
O=C1Nc2ccc(Cl)cc2/C1=N/NC(=O)c1cc2ccccc2[nH]1	cell growth or viability	–	–	> 30 µM
CCC[C@H](Nc1nc(-c2ccc(NC(=O)NCC)c(OC)c2)ncc1C)c1cccnc1	cell growth or viability	fluorescence	72 h	0.0393 µM
NCCC(=O)Nc1ccc(-n2nc(C(F)(F)F)cc2-c2ccc3c(c2)oc2ccccc23)cc1	cell growth or viability	MTT	24 h	7.2 mg/L
O=C1Nc2ccc(F)cc2/C1=N/NC(=O)c1cc2ccccc2[nH]1	cell growth or viability	–	–	> 30 µM
C#C[C@@]1(O)[C@@H](CO)O[C@@H](n2ccc(N)nc2=O)[C@@H]1O	cell growth or viability	SRB	72 h	0.0094 µM
CC(C)C[C@H](NC(=O)[C@H](Cc1ccccc1)NC(=O)c1cnccn1)B(O)O	cell growth or viability	ATP luminescence	–	0.0098 µM
O=C1Nc2ccccc2/C1=N/NC(=O)c1cc2ccccc2[nH]1	cell growth or viability	–	–	19.7 µM
CC(=O)c1cccc(/N=N/c2cc(/C=C/C(=O)O)ccc2O)c1	cell growth or viability	MTT	–	> 50 µM
NCC(=O)Nc1ccc(-n2nc(C(F)(F)F)cc2-c2ccc3c(ccc4ccccc43)c2)cc1	cell growth or viability	MTT	24 h	3.6 mg/L
CC(=O)O[C@H]1C(=O)[C@@]2(C)[C@H]([C@H](OC(=O)c3ccccc3)[C@]3(O)C[C@H](OC(=O)[C@H](O)[C@@H](NC(=O)c4ccccc4)c4ccccc4)C(C)=C1C3(C)C)[C@]1(OC(C)=O)CO[C@@H]1C[C@@H]2O	cell growth or viability	fluorescence	72 h	0.0035 µM
